Here are results for seven molecules from ChEMBL document CHEMBL1121929, “[(3-aryl-1,2-benzisoxazol-6-yl)oxy]acetic acids. A new diuretic series” (1982).

Experiment [1] deals with Mus musculus. Briefly: The diuretic activity of compound was measured after oral administration in saline loaded mice at 8 mg/kg after 5h; micro equiv of Na+/kg. Type of experiment: functional, Urine.
Experiment [2] relates to Mus musculus. Briefly: The diuretic activity was measured after oral administration in saline loaded mice at 64 mg/kg after 5 hr. Type of experiment: functional, Urine. The method in brief:
(§1)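 Mice were dosed orally with drug in 1% saline at 10 mL/kg, at 4 or 64 mg/kg, alongside a vehicle control. There were 10 mice per group, housed 5 per metabolic cage. Pooled urine was analysed for sodium by flame photometry and expressed as mean mequiv/kg/5 h.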

The subject of experiment [3] is Canis familiaris. Briefly: Diuretic activity was measured after oral administration in conscious water loaded dogs at 20 mg/kg after 1 hr. It counts as functional, Canis lupus familiaris, Urine. A digest of the protocol:
(§2)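 Male mongrel dogs (20–25 kg) were given 20 mL/kg tap water by gavage about 15 h before drug, with water ad libitum overnight. On the test day they received 4 mL/kg tap water hourly for 7 h, and the bladder was emptied at each interval. Drug was gavaged in the 4 mL/kg water load after the third urine sample, with Tween 80 added when it was poorly soluble. Urinary Na+ was measured by flame photometry as the mean excretory rate (μequiv/kg) per interval per animal. Each dog was its own control, using the hour before dosing.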

The test system of experiment [4] is Mus musculus. Briefly: The diuretic activity of compound was measured after oral administration in saline loaded mice at 64 mg/kg after 5h. Type of experiment: functional, Urine. A digest of the protocol: as §1
For experiment [5], the system named is Mus musculus. Briefly: The diuretic activity of compound was measured after oral administration in saline loaded mice at 4 mg/kg after 5h. Type of experiment: functional, Urine. The method in brief: as §1
The subject of experiment [6] is Canis familiaris. Briefly: The diuretic activity of compound was measured after oral administration in conscious water loaded dogs at 5 mg/kg after 7h; Micro equiv of Na+/kg. It counts as functional, Canis lupus familiaris, Urine. A digest of the protocol: as §2
Experiment [7] relates to Canis familiaris. Briefly: The diuretic activity of compound was measured after oral administration in conscious water loaded dogs at 5 mg/kg after 4 hr; Micro equiv of Na+/kg. Type of experiment: functional, Canis lupus familiaris, Urine. The method in brief:
as §2

The subject of experiment [8] is Canis familiaris. Briefly: The diuretic activity of compound was measured after oral administration in conscious water loaded dogs at 5 mg/kg after 2 hr; Micro equiv of Na+/kg. Type of experiment: functional, Canis lupus familiaris, Urine. A digest of the protocol: as §2
Experiment [9] concerns Canis familiaris. Briefly: The diuretic activity of compound was measured after oral administration in conscious water loaded dogs at 5 mg/kg after 6 h; Micro equiv of Na+/kg. Type of experiment: functional, Canis lupus familiaris, Urine. A digest of the protocol:
as §2

Experiment [10] has as its system Canis familiaris. Briefly: The diuretic activity of compound was measured after oral administration in conscious water loaded dogs at 5 mg/kg after 3 hr; Micro equiv of Na+/kg. It counts as functional, Canis lupus familiaris, Urine. A digest of the protocol:
as §2

The subject of experiment [11] is Canis familiaris. Briefly: The diuretic activity of compound was measured after oral administration in conscious water loaded dogs at 5 mg/kg after 5h; Micro equiv of Na+/kg. Type of experiment: functional, Canis lupus familiaris, Urine. A digest of the protocol: as §2
The subject of experiment [12] is Canis familiaris. Briefly: The diuretic activity of compound was measured after oral administration in conscious water loaded dogs at 5 mg/kg after 1 hr; Micro equiv of Na+/kg. It counts as functional, Canis lupus familiaris, Urine. A digest of the protocol:
as §2

Experiment [13] has as its system Mus musculus. Briefly: The diuretic activity was measured after oral administration in saline loaded mice at 4 mg/kg after 5 hr. It counts as functional, Urine. A digest of the protocol:
as §1

Experiment [14] concerns Canis familiaris. Briefly: Diuretic activity was measured after oral administration in conscious water loaded dogs at 5 mg/kg after 1 hr. It counts as functional, Canis lupus familiaris, Urine. A digest of the protocol: as §2
In experiment [15] the test system is Canis familiaris. Briefly: Diuretic activity was measured after oral administration in conscious water loaded dogs at 10 mg/kg after 2 hr.

SMILES strings stand for the structures.

Take `Cc1c(OCC(=O)O)ccc2c(-c3ccccc3F)noc12`: the Oral diuretic activity was 1.86 m equiv [Na+] 5hr-1kg-1 in [1], 7.24 m equiv [Na+] 5hr-1kg-1 in experiment [2] and 478.9 u equiv of [Na+] kg-1 hr-1 in experiment [3].

Consider `O=C(O)COc1ccc2c(-c3cccc[n+]3[O-])noc2c1Cl`, for which the Oral diuretic activity is 1 m equiv [Na+] 5hr-1kg-1 in experiment [4], 0.5 m equiv [Na+] 5hr-1kg-1 in experiment [5] and 116.6 u equiv of [Na+] kg-1 hr-1 in experiment [3].

Regarding `O=C(O)COc1ccc2c(-c3ccccc3F)noc2c1Cl`, the Oral diuretic activity was 146.2 u equiv of [Na+] kg-1 in experiment [6]; 503.7 u equiv of [Na+] kg-1 in experiment [7]; 499.4 u equiv of [Na+] kg-1 in experiment [8]; 241.7 u equiv of [Na+] kg-1 in experiment [9]; 727 u equiv of [Na+] kg-1 in [10]; 10 m equiv [Na+] 5hr-1kg-1 in experiment [2]. In addition, the Oral diuretic activity in experiment [11] is 458.2 u equiv of [Na+] kg-1; in experiment [12], 48.6 u equiv of [Na+] kg-1; in experiment [13] it was 3.5 m equiv [Na+] 5hr-1kg-1; in experiment [3], 1267.5 u equiv of [Na+] kg-1 hr-1.

In the case of `O=C(O)COc1ccc2c(-c3c(F)cccc3F)noc2c1Cl`, the Oral diuretic activity was 190 u equiv of [Na+] kg-1 in experiment [6]; 431.8 u equiv of [Na+] kg-1 in experiment [7]; 98.9 u equiv of [Na+] kg-1 in experiment [8]; 342.6 u equiv of [Na+] kg-1 in experiment [9]; 257.2 u equiv of [Na+] kg-1 in experiment [10]; 10.4 m equiv [Na+] 5hr-1kg-1 in [2]. For the same molecule, the Oral diuretic activity in [11] was 397 u equiv of [Na+] kg-1; in experiment [12] it was 108.4 u equiv of [Na+] kg-1; in experiment [13], 5.3 m equiv [Na+] 5hr-1kg-1; in experiment [3], 1081.4 u equiv of [Na+] kg-1 hr-1.

For the molecule `C=C(CC)C(=O)c1ccc(OCC(=O)O)c(Cl)c1Cl` [ETHACRYNIC ACID], the Oral diuretic activity in experiment [4] is 4.14 m equiv [Na+] 5hr-1kg-1; in [5], 1.09 m equiv [Na+] 5hr-1kg-1; in experiment [3], 703 µequiv [Na+] kg-1 hr-1.

Consider `NS(=O)(=O)c1cc(C(=O)O)c(NCc2ccco2)cc1Cl` [FUROSEMIDE], for which the Oral diuretic activity in [7] is 333.9 u equiv of [Na+] kg-1; in experiment [14], 1311.5 u equiv of [Na+] kg-1 hr-1; in experiment [8] it was 1311.5 u equiv of [Na+] kg-1; in experiment [9] it was 40.4 u equiv of [Na+] kg-1; in [10], 763.6 u equiv of [Na+] kg-1; in experiment [2], 7.96 m equiv [Na+] 5hr-1kg-1. The figures for the Oral diuretic activity in experiment [11], in experiment [12] and in experiment [13] were 144.1 u equiv of [Na+] kg-1, 1207 u equiv of [Na+] kg-1 and 1.93 m equiv [Na+] 5hr-1kg-1, respectively.

As for `CC1(c2ccccc2)Cc2cc(OCC(=O)O)c(Cl)c(Cl)c2C1=O` (stereo unspecified) [INDACRINONE], the Oral diuretic activity in experiment [15] is 1141.4 u equiv of [Na+] kg-1 hr-1; in experiment [2], 7.6 m equiv [Na+] 5hr-1kg-1; in experiment [13], 2.1 m equiv [Na+] 5hr-1kg-1.
